Measured values pooled from the literature.
Lines come from different studies, so protocols differ.

| SMILES | test | test system | conditions | kinetic solubility |
| --- | --- | --- | --- | --- |
| CCOC(=O)NS(=O)(=O)c1sc(CC(C)C)cc1-c1ccc2c(c1)CN(C(C)=O)C2 | – | aqueous buffer | pH 7.4, 37 °C | 35 µM |
| Fc1ccc(Nc2c(-c3ccccn3)nc3ccc(C4CC4)cn23)cc1 | – | aqueous buffer | 24 h | 3 µM |
| CN[C@H]1CCCN(c2ccc(Nc3cc(NC4CC4)n4ncc(C#N)c4n3)cc2NC(C)=O)C1 | shake flask | PBS | 24 h, pH 7.4, 22 °C | 54 µg/mL |
| CNC(=O)[C@H](Cc1c[nH]cn1)NC(=O)CN(CC(=O)O)Cc1ccccc1 | – | PBS | 24 h, pH 7.4 | 151 µM |
| CCCCOC(=O)NS(=O)(=O)c1sc(CC(C)C)cc1-c1ccc2c(c1)CN(C(C)=O)C2 | – | aqueous buffer | pH 7.4, 37 °C | 30 µM |
| CC(=O)Nc1cc(Nc2cc(NC3CC3)n3ncc(C#N)c3n2)ccc1N(C)C1COC1 | shake flask | PBS | 24 h, pH 7.4, 22 °C | 0.9 µg/mL |
| CNC(=O)[C@H](Cc1c[nH]cn1)NC(=O)CN(CCCc1ccccc1)CC(=O)OC | – | PBS | 24 h, pH 7.4 | 179 µM |
| CC(=O)Nc1cc(Nc2cc(NC3CC3)n3ncc(C#N)c3n2)ccc1N(C)[C@@H]1CCOC1 | shake flask | PBS | 24 h, pH 7.4, 22 °C | 25 µg/mL |
| Cc1cc(Nc2ccc(C(F)(F)F)cc2)c2ccccc2n1 | – | simulated gastric fluid | pH 2, acidic | > 330 µM |
| CCCCOC(=O)NS(=O)(=O)c1sc(CC(C)C)cc1-c1ccc(OC(F)(F)F)c(Cn2ccnc2)c1 | – | aqueous buffer | pH 7.4, 37 °C | 52 µM |
| CNC(=O)[C@H](Cc1c[nH]cn1)NC(=O)CN(CCCc1ccccc1)CC(=O)O | – | PBS | 24 h, pH 7.4 | 170 µM |
| Cc1cc(Nc2ccc(S(F)(F)(F)(F)F)cc2)n2ccnc2n1 | – | PBS | pH 6.5 | 8.9 µM |
| CCC(=O)Nc1cc(Nc2cc(NC3CC3)n3ncc(C#N)c3n2)ccc1N1CCC[C@@H](NC)C1 | shake flask | PBS | 24 h, pH 7.4, 22 °C | 65 µg/mL |
| O=C1CCC(N2C(=O)c3cccc(NCCCCNC(=O)c4cccc(C#Cc5cc(NC(=O)Nc6ccnc(Cl)c6)ccn5)c4)c3C2=O)C(=O)N1 (stereo not drawn) | – | PBS | 24 h, pH 7.4 | < 1.56 µM |
| COC(=O)[C@H](Cc1c[nH]cn1)NC(=O)CN(CCCc1ccccc1)CC(=O)O | – | PBS | 24 h, pH 7.4 | 199 µM |
| CCCCOC(=O)NS(=O)(=O)c1sc(CC(C)C)cc1-c1ccc2c(c1)CCN(C(C)=O)C2 | – | aqueous buffer | pH 7.4, 37 °C | 45 µM |
| CCc1cnc2c(c1)[C@@H](N1CCOc3c(cc(Cn4ccnc4)cc3-c3cn(C)nc3C(F)(F)F)C1=O)CCC2 | – | PBS | 1 h, pH 7.4 | 74 µM |
| CC(=O)Nc1cc(Nc2cc(NC3CC3)n3ncc(C#N)c3n2)ccc1N(C)C[C@@H]1CCCN1 | shake flask | PBS | 24 h, pH 7.4, 22 °C | 68 µg/mL |
| O=C(/C=C/c1cccnc1)NCCCCC1CCN(C(=O)c2ccccc2)CC1 | – | PBS | 90 min, pH 7.4 | 225 µM |
| COC(=O)CN(CC(=O)N[C@@H](Cc1c[nH]cn1)C(=O)OC)Cc1ccccc1 | – | PBS | 24 h, pH 7.4 | 191 µM |
| CN[C@@H]1CCN(c2ccc(Nc3cc(NC4CC4)n4ncc(C#N)c4n3)cc2NC(C)=O)C1 | shake flask | PBS | 24 h, pH 7.4, 22 °C | 64 µg/mL |
